The text below walks through data of publication PMC3344817 (ChemMedChem, 2011).

One data set deals with Molt 4/C8 T-lymphocytes. Nature of the data set: Cytotoxicity. It counts as cell-based, human. Conditions: for IC50: Homo sapiens, Molt4/C8, 72 h, read-out: IC50, Molt 4/C8 cells; for RP (relative potency), Molt 4/C8 cells: IC50 of 2 divided by IC50 of the compound.
A further data set concerns CEM T-lymphocytes. Briefly: Cytotoxicity. It counts as cell-based, human. Conditions: IC50 of 2 divided by IC50 of the compound.
The test system of another data set is L1210 cells. Briefly: Cytotoxicity. Conditions: for RP (relative potency), L1210 cells: IC50 of 2 divided by IC50 of the compound; for IC50: Mus musculus, L1210, 48 h, read-out: IC50, L1210 cells. It counts as cell-based, murine.
A further data set deals with CEM. Briefly: CC50 by flow cytometry with propidium iodide, CEM. The data set is classed as cell-based, human. To be noted: CC50 toward NIH-3T3 fibroblasts / CC50 toward CEM. In a few lines:
(§1)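 Non-adherent lymphoma/leukaemia cells in RPMI were given a range of test compound concentrations (DMSO solution) for 22 h at 37°C. Plasma membrane disruption was scored by flow cytometry with propidium iodide to derive CC50, and values are the mean of three independent experiments. SI = CC50 toward NIH-3T3 fibroblasts ÷ CC50 toward the given non-adherent line.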

The test system of the next data set is EL-4. Briefly: CC50 by flow cytometry with propidium iodide, EL-4. The data set is classed as cell-based, murine. Summed up: as §1
The next data set deals with JURKAT. Nature of the data set: CC50 by flow cytometry with propidium iodide, JURKAT. The data set is classed as cell-based, human. Summed up:
as §1

A further data set deals with Nalm6. Briefly: CC50 by flow cytometry with propidium iodide, Nalm6. The data set is classed as cell-based, human. Summed up:
as §1

For another data set, the system named is Sup-T1. Briefly: CC50 by flow cytometry with propidium iodide, Sup-T1. It counts as cell-based, human. Summed up:
as §1

Data set [1] is described as follows: CC50 by flow cytometry with propidium iodide, NIH-3T3 fibroblasts. The data set is classed as cell-based, murine. Conditions: mouse, NIH-3T3 fibroblasts (non-malignant). Summed up: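 Adherent NIH-3T3 fibroblasts in DMEM received a range of test compound concentrations (DMSO solution) for 22 h at 37°C. CC50 was obtained by flow cytometry with propidium iodide, scoring plasma membrane disruption. Values are the mean of three independent experiments.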

Data set [2] deals with JURKAT, Nalm-6, SUP-T1, or CEM cells. Briefly: Flow cytometry analysis of apoptosis and necrosis. The data set is classed as cell-based, human. To be noted: after 20 h; relative to the percentage at 8 h; four non-adherent cell lines. In a few lines: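 Test compound was incubated with JURKAT, Nalm-6, SUP-T1 or CEM cells in RPMI. After 8 and 20 h, cells were stained with Annexin-V-FITC plus propidium iodide. Flow cytometry gave the percentages of apoptotic, necrotic and viable cells.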

A further data set deals with human tumor cell lines. Briefly: US National Cancer Institute human tumor cell line screen. To be noted: 48 h; Figure 4. The data set is classed as cell-based.

For `O=C1C(=Cc2ccccc2)CN(C(=O)C=CC(=O)N2CC(=Cc3ccccc3)C(=O)C(=Cc3ccccc3)C2)CC1=Cc1ccccc1` [1 f, 1,4-Bis-(3,5-dibenzylidene-4-oxo-piperidin-1-yl)but-2-ene-1,4-dione], in the data set with Molt 4/C8 T-lymphocytes, the IC50 was 4400 ± 2950 nM and the “RP (relative potency), Molt 4/C8 cells” value is 1.8. For the same molecule, in the data set on CEM T-lymphocytes, the “RP (relative potency), CEM cells” value stood at 0.2. Besides, in the data set on L1210 cells, the “RP (relative potency), L1210 cells” value was 0.3 and the IC50 was 28900 ± 2000 nM.

`O=C1C(=Cc2ccccc2)CN(C(=O)C(=O)N2CC(=Cc3ccccc3)C(=O)C(=Cc3ccccc3)C2)CC1=Cc1ccccc1` [Compound 1a, 1,2-Bis(3,5-dibenzylidene-4-oxo-piperidin-1-yl)ethane-1,2-dione]: the IC50 worked out at 460 ± 110 nM in the data set with Molt 4/C8 T-lymphocytes and 4460 ± 230 nM in the data set with L1210 cells. For the same molecule, in the data set on Molt 4/C8 T-lymphocytes, the “RP (relative potency), Molt 4/C8 cells” value is listed as 18. In addition, the “RP (relative potency), CEM cells” value with CEM T-lymphocytes worked out at 2.5. In addition, in the data set with L1210 cells, the “RP (relative potency), L1210 cells” value came to 1.8. Also, in the data set with CEM, the “SI (selectivity index), CEM” value was 376. In addition, the “SI (selectivity index), EL-4” value in the data set on EL-4 (CC50 toward NIH-3T3 fibroblasts / CC50 toward EL-4) is reported as 412. Also, the CC50 in the data set with EL-4 (Mus musculus, EL4, 22 h, read-out: CC50, EL-4) is 31 nM; in the data set on JURKAT (Homo sapiens, Jurkat, 22 h, read-out: CC50, JURKAT), 29 nM; with Nalm6 (Homo sapiens, NALM-6, 22 h, read-out: CC50, Nalm6), 22 nM; in the data set with Sup-T1 (Homo sapiens, SUP-T1, 22 h, read-out: CC50, Sup-T1) it was 384 nM. For the same molecule, the “SI (selectivity index), JURKAT” value in the data set with JURKAT (CC50 toward NIH-3T3 fibroblasts / CC50 toward JURKAT) was 441. In addition, the “SI (selectivity index), Nalm6” value in the data set on Nalm6 (CC50 toward NIH-3T3 fibroblasts / CC50 toward Nalm6) is given as 581. Moreover, the “SI (selectivity index), Sup-T1” value in the data set on Sup-T1 (CC50 toward NIH-3T3 fibroblasts / CC50 toward Sup-T1) is recorded as 33. Also, half-maximal cytotoxicity in [1] (CC50 at 22 h) was put at 12800 nM. The apoptotic cells entry in data set [2] is listed as “doubling”. Further, the “IC50 towards human tumor cell lines, comparison” value in the data set with human tumor cell lines is “generally displays lower IC50 values than 1 b”.

`O=C1C(=Cc2ccccc2)CN(C(=O)CC(=O)N2CC(=Cc3ccccc3)C(=O)C(=Cc3ccccc3)C2)CC1=Cc1ccccc1` [Compound 1b, 1,3-Bis-(3,5-dibenzylidene-4-oxo-piperidin-1yl)propane-1,3-dione]: in the data set on Molt 4/C8 T-lymphocytes, the IC50 was 70 ± 10 nM and the “RP (relative potency), Molt 4/C8 cells” value was 115. Also, in the data set on CEM T-lymphocytes, the “RP (relative potency), CEM cells” value is 9.3. For the same molecule, in the data set on L1210 cells, the “RP (relative potency), L1210 cells” value is listed as 6.5 and the IC50 amounted to 1230 ± 380 nM.

`O=C1C(=Cc2ccccc2)CN(C(=O)CCC(=O)N2CC(=Cc3ccccc3)C(=O)C(=Cc3ccccc3)C2)CC1=Cc1ccccc1` [Compound 1c, 1,4-Bis-(3,5-dibenzylidene-4-oxo-piperidin-1-yl)butane-1,4-dione]: in the data set on Molt 4/C8 T-lymphocytes, the IC50 is 570 ± 160 nM and the “RP (relative potency), Molt 4/C8 cells” value is reported as 14. Moreover, the “RP (relative potency), CEM cells” value in the data set with CEM T-lymphocytes came out at 1.5. In the data set with L1210 cells, the “RP (relative potency), L1210 cells” value amounted to 0.6 and the IC50 was determined as 14000 ± 1200 nM.

With `O=C1C(=Cc2ccccc2)CN(C(=O)CCCC(=O)N2CC(=Cc3ccccc3)C(=O)C(=Cc3ccccc3)C2)CC1=Cc1ccccc1` [Compound 1d, 1,5-Bis-(3,5-dibenzylidene-4-oxo-piperidin-1-yl)pentane-1,5-dione], in the data set with Molt 4/C8 T-lymphocytes, the IC50 turned out to be 1610 ± 50 nM and the “RP (relative potency), Molt 4/C8 cells” value is 5.0. Also, the “RP (relative potency), CEM cells” value with CEM T-lymphocytes came to 0.9. Also, in the data set with L1210 cells, the “RP (relative potency), L1210 cells” value is recorded as 0.7 and the IC50 is 11500 ± 300 nM.

Take `O=C1C(=Cc2ccccc2)CN(C(=O)CCCCCCC(=O)N2CC(=Cc3ccccc3)C(=O)C(=Cc3ccccc3)C2)CC1=Cc1ccccc1` [Compound 1e, 1,8-Bis-(3,5-dibenzylidene-4-oxo-piperidin-1-yl)octane-1,8-dione]: in the data set with Molt 4/C8 T-lymphocytes, the IC50 is 1530 ± 540 nM and the “RP (relative potency), Molt 4/C8 cells” value was 5.3. Besides, the “RP (relative potency), CEM cells” value in the data set on CEM T-lymphocytes came to 0.8. For the same molecule, in the data set with L1210 cells, the “RP (relative potency), L1210 cells” value amounted to 0.5 and the IC50 was 15300 ± 4200 nM.

For the molecule `O=C1C(=Cc2ccccc2)CN(C(=O)C#CC(=O)N2CC(=Cc3ccccc3)C(=O)C(=Cc3ccccc3)C2)CC1=Cc1ccccc1` [Compound 1g, 1,4-Bis-(3,5-dibezylidene-4-oxo-piperidin-1-yl)-but-2-yne-1,4-dione], the “RP (relative potency), Molt 4/C8 cells” value with Molt 4/C8 T-lymphocytes is given as 5.4. Moreover, the “RP (relative potency), CEM cells” value in the data set with CEM T-lymphocytes came out at 0.6. The “RP (relative potency), L1210 cells” value with L1210 cells is 0.8.

Regarding `O=C1C(=Cc2ccccc2)CN(C(=O)C=CC=CC(=O)N2CC(=Cc3ccccc3)C(=O)C(=Cc3ccccc3)C2)CC1=Cc1ccccc1` [Compound 1h, 1,6-Bis-(3,5-dibenzylidene-4-oxo-piperidin-1-yl)-hexa-2,4-diene-1,6-dione], in the data set with Molt 4/C8 T-lymphocytes, the IC50 was 25100 ± 15800 nM and the “RP (relative potency), Molt 4/C8 cells” value is 0.3. Further, in the data set on CEM T-lymphocytes, the “RP (relative potency), CEM cells” value came out at 0.1. In the data set with L1210 cells, the “RP (relative potency), L1210 cells” value was found to be 0.1 and the IC50 came to 79000 ± 10200 nM.

In the case of `O=C1C(=Cc2ccccc2)CN(C(=O)c2ccccc2C(=O)N2CC(=Cc3ccccc3)C(=O)C(=Cc3ccccc3)C2)CC1=Cc1ccccc1` [Compound 1i, 1,2-Bis-[(3,5-dibenzylidene-4-oxo-piperidin-1-yl)-1-carbonyl]benzene], in the data set on Molt 4/C8 T-lymphocytes, the “RP (relative potency), Molt 4/C8 cells” value was determined as 9.5. Moreover, the “RP (relative potency), CEM cells” value in the data set with CEM T-lymphocytes was 1.3. The “RP (relative potency), L1210 cells” value in the data set with L1210 cells is recorded as 1.9.

Regarding `O=C1C(=Cc2ccccc2)CN(C(=O)c2cccc(C(=O)N3CC(=Cc4ccccc4)C(=O)C(=Cc4ccccc4)C3)c2)CC1=Cc1ccccc1` [Compound 1j, 1,3-Bis-[(3,5-dibenzylidene-4-oxo-piperidin-1-yl)-1-carbonyl]benzene], in the data set on Molt 4/C8 T-lymphocytes, the “RP (relative potency), Molt 4/C8 cells” value came out at 0.7. Also, in the data set with CEM T-lymphocytes, the “RP (relative potency), CEM cells” value was 0.1. In addition, the “RP (relative potency), L1210 cells” value in the data set on L1210 cells is 0.1.

Consider `N[C@@H](Cc1ccc(N(CCCl)CCCl)cc1)C(=O)O` [Melphalan, reference compound], for which the IC50 with Molt 4/C8 T-lymphocytes stood at 3240 ± 790 nM.
